Activity calls are given as the source filed them. The calls are words filed in the database; no cut-off is given here.

Data set [1] concerns MDCK. The data set is described as follows: Induction of ROS-mediated cell death in dog MDCK cells expressing MRP1 at 500 nM incubated for 24 hrs by DCFDA-AM staining based ATPlite luminescence assay. It counts as functional. The following applies: Canis lupus familiaris. The method in brief: (§1)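 Viability by ATPlite luminescence; untreated cell RLU set as 100%, results as % viable cells vs untreated. Quadruplicates, n = 3, means ± SD.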

The target in data set [2] is T1, Broad substrate specificity ATP-binding cassette transporter ABCG2 (Homo sapiens, UniProt Q9UNQ0).
T1 sequence (Q9UNQ0 whole entry): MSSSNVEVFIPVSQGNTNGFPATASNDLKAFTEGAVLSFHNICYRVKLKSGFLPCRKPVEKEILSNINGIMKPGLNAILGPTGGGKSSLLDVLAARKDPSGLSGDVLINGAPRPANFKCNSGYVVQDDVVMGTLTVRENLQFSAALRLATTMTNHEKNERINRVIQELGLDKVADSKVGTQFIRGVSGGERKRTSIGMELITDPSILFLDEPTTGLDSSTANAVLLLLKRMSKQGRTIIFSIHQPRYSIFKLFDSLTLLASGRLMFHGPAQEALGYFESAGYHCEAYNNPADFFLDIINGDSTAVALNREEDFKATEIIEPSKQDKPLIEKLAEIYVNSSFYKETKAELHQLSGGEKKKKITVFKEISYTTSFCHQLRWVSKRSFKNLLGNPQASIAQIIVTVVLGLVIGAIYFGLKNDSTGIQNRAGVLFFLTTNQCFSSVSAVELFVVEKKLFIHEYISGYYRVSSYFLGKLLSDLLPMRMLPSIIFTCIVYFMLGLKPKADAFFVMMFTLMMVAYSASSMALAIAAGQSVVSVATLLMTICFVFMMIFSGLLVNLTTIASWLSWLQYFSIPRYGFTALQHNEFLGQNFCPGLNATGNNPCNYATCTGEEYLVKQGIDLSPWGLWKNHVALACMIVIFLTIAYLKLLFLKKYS
The data set is described as follows: Inhibition of BCRP (unknown origin) expressed in MDCK cells assessed as increase in Hoechst 33342 accumulation incubated for 30 mins by Hoechst 33342 dye based fluorescence assay. It counts as cell-based.

The target in data set [3] is T2, ATP-dependent translocase ABCB1 (Homo sapiens, UniProt P08183). Put plainly: Inhibition of MDR1 (unknown origin) expressed in MDCK-MDR1 cells assessed as decrease in ATP consumption incubated for 2 hrs by ATPlite luminescence assay. It counts as cell-based. The following applies: mdck-mdr1, 2 h.
T2 sequence (P08183 whole entry): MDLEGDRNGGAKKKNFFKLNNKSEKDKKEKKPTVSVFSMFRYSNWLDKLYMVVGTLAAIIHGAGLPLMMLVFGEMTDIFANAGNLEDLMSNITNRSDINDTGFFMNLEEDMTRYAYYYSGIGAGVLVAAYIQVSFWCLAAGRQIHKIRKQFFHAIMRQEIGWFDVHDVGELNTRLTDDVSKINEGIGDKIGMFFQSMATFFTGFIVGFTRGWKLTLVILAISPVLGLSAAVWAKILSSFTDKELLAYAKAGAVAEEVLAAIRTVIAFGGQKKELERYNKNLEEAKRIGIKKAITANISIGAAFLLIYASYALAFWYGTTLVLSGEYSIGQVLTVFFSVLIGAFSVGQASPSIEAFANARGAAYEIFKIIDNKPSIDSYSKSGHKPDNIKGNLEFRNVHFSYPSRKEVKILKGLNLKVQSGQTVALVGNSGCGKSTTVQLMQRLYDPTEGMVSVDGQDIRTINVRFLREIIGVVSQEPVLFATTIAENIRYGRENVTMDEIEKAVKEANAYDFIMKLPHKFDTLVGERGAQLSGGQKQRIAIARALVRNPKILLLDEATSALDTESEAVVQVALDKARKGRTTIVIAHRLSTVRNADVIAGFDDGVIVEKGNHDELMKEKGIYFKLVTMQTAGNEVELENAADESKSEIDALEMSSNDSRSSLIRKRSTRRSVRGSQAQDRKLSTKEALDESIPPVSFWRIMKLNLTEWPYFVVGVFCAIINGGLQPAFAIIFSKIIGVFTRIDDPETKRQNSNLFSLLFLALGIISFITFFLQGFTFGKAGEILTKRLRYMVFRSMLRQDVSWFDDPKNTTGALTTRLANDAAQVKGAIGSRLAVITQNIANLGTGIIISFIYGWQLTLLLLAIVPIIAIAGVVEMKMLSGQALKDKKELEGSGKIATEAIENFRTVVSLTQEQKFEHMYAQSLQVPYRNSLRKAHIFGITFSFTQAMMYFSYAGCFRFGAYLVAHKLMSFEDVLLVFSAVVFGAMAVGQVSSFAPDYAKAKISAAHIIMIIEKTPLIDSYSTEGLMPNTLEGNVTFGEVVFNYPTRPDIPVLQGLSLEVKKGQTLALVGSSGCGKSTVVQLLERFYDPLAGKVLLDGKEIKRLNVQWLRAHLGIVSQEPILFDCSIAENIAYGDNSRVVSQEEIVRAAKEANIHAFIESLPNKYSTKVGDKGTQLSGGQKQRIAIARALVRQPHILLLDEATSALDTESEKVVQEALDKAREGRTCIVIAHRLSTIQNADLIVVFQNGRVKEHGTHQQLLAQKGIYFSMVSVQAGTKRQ
Data set [4] has as its system MDCK. Put plainly: Cytotoxicity against dog MDCK cells expressing MRP1 assessed as reduction in cell viability incubated for 24 hrs by MTT assay. Conditions: Canis lupus familiaris. It counts as functional, cell-based. The method in brief:
(§2)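 MDCK parental, MDCK-MDR1 and MDCK-MRP1 cells grown in DMEM high glucose with 10% FBS, 2 mM glutamine, penicillin/streptomycin at 37 °C, 5% CO2. Compound exposure 24 h; viability by MTT. EC50 taken per line; selectivity ratio computed as EC50 parental/EC50 MDR.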

The target of data set [5] is P-gp (ABCB1) (Homo sapiens, UniProt P08183). The data set is described as follows: Inhibition of P-gp (unknown origin) in […] MDCK-MDR1 cells assessed as increase in doxorubicin-induced cytotoxicity at 500 nM […] by MTT assay relative to control. It counts as cell-based. The following applies: probe doxorubicin.
P-gp (ABCB1), sequence (P08183 whole entry): as above
For data set [6], the target named is T2, ATP-dependent translocase ABCB1. Put plainly: Inhibition of P-gp in human K562/DOX cells assessed as drug level causing 50% increase in nuclear pirarubicin concentration incubated for 30 mins by fluorescence based assay. The following applies: read-out: I0.5. It counts as cell-based.
Data set [7] shares this target. The data set is described as follows: Inhibition of P-gp in human K562/DOX cells assessed as drug level causing maximum increase in nuclear pirarubicin concentration incubated for 30 mins by fluorescence based assay relative to control. Conditions: 0.5 h. It counts as cell-based.
A short description of data set [8]: Stability of compound in human plasma assessed as half life at 1 uM incubated for 120 min by LC-MS/MS analysis. In kind it is ADME, cell-free. The method in brief:
(§3)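 Analyte added to PBS or human plasma (healthy volunteer, stored at -80 °C) to 1 μM; incubated at 37 °C for 0, 30, 60 and 120 min, triplicate per time point. Internal standard solution added, centrifuged, supernatant dried under nitrogen and redissolved. Analyte quantified by LC-MS/MS in MRM mode; half-life derived from decay rate k.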

Data set [9] relates to MDCK. The data set is described as follows: Induction of ROS generation in dog MDCK cells over expressing MRP1 at 500 nM incubated for 24 hrs by DCFDA-AM staining based ATPlite luminescence assay. The following applies: Canis lupus familiaris. It counts as functional, cell-based. The method in brief:
(§4)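 MDCK-MRP1 or MDCK-MDR1 cells grown 24 h in fresh medium or with 500 nM compound, with or without 10 mM N-acetyl-cysteine. Intracellular ROS measured fluorimetrically with DCFDA-AM probe, expressed as nmol/mg cellular protein; duplicates, n = 3, means ± SD.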

For data set [10], the system named is MDCK. Put plainly: Induction of ROS-mediated cell death in dog MDCK cells expressing MRP1 at 500 nM in presence of NAC incubated for 24 hrs by DCFDA-AM staining based ATPlite luminescence assay. In kind it is functional. Conditions: Canis lupus familiaris. The method in brief: as §1
For data set [11], the target named is T2, ATP-dependent translocase ABCB1. The data set is described as follows: Inhibition of P-gp (unknown origin) expressed in MDCK-MDR1 cells assessed as increase in calcein-AM accumulation incubated for 30 mins by calcein-AM dye based fluorescence assay. In kind it is cell-based.
The subject of data set [12] is MDCK. Put plainly: Cytotoxicity against dog MDCK cells assessed as reduction in cell viability incubated for 24 hrs by MTT assay. Conditions: Canis lupus familiaris. In kind it is cell-based. The method in brief: as §2
Data set [13] can be described thus: Chemical stability of compound assessed as half life in PBS at 1 uM incubated 120 mins by LC-MS/MS analysis. In kind it is physicochemical. The method in brief: as §3
The target of data set [14] is P-gp (MDR1, ABCB1) (Homo sapiens, UniProt P08183). The data set is described as follows: Inhibition of MDR1 (unknown origin) expressed in MDCK-MDR1 cells assessed as decrease in ATP consumption at 10 uM incubated for 2 hrs by ATPlite luminescence assay relative to control. It counts as cell-based. Conditions: MDCK-MDR1 cells expressing MDR1.
P-gp (MDR1, ABCB1), sequence (P08183 whole entry): as above
Data set [15] has as its target T3, BCRP (ABCG2) (Homo sapiens, UniProt Q9UNQ0).
T3 sequence (Q9UNQ0 whole entry): T1 sequence (Q9UNQ0 whole entry)
The data set is described as follows: Inhibition of BCRP (unknown origin) expressed in MDCK cells assessed as increase in Hoechst 33342 accumulation at upto 100 uM incubated for 30 mins by Hoechst 33342 dye based fluorescence assay. The following applies: MDCK cells expressing BCRP, probe Hoechst 33342. In kind it is cell-based.

Data set [16] concerns MDCK-MDR1. Put plainly: Cytotoxicity against dog MDCK-MDR1 cells assessed as reduction in cell viability incubated for 24 hrs by MTT assay. Conditions: Canis lupus familiaris, MDCK-MDR1, 24 h. It counts as functional, cell-based. The method in brief: as §2
The subject of data set [17] is MDCK-MDR1. Put plainly: Induction of ROS-mediated cell death in dog MDCK-MDR1 cells at 500 nM incubated for 24 hrs by DCFDA-AM staining based ATPlite luminescence assay. In kind it is functional. Conditions: Canis lupus familiaris. The method in brief:
as §1

Data set [18] deals with MDCK-MDR1. Put plainly: Induction of ROS generation in dog MDCK-MDR1 cells at 500 nM incubated for 24 hrs by DCFDA-AM staining based ATPlite luminescence assay. In kind it is functional, cell-based. Conditions: Canis lupus familiaris. The method in brief:
as §4

For data set [19], the system named is MDCK-MDR1. Put plainly: Induction of ROS-mediated cell death in dog MDCK-MDR1 cells at 500 nM incubated for 24 hrs in presence of NAC by DCFDA-AM staining based ATPlite luminescence assay. It counts as functional. The following applies: Canis lupus familiaris. The method in brief:
as §1

`COc1cc(/C=C/C(=O)OCCCCCN(C)C[C@@H](C)COC(=O)c2cc(OC)c(OC)c(OC)c2)cc(OC)c1OC`: the result in data set [1], in data set [9] and in data set [10] was Active. Moreover, the concentration giving a half-maximal response (EC50) in data set [2] (read-out: EC50) was 41 µM; in data set [4], 11.7 µM; in data set [11] it was 0.31 µM; in data set [12], 100 µM. Further, the “inhibition (INH)” value in data set [3] was “Not Active”. The inhibition at 24 h, 0.5 µM in data set [5] is 30%. In data set [6], the IC50 worked out at 0.35 µM. For the same compound, the Alpha max in data set [7] was 0.72. In addition, the half-life at 1 µM in [8] and in [13] was not below 4 h throughout.
`COc1cc(/C=C/C(=O)OC[C@@H](C)CN(C)CCCOC(=O)c2cc(OC)c(OC)c(OC)c2)cc(OC)c1OC`: the inhibition at 2 h, 10 µM in [14] was 20%. The EC50 was 3.7 µM in data set [2] (read-out: EC50) and 1.38 µM in data set [11]. The IC50 in [6] worked out at 0.09 µM. Moreover, in data set [7], the Alpha max was 0.75. Also, the half-life at 1 µM in data set [8] was 0.483 h; in [13], not below 4 h.
With `COc1cc(/C=C/C(=O)OC[C@H](C)CN(C)CCCCCOC(=O)c2cc(OC)c(OC)c(OC)c2)cc(OC)c1OC`, the EC50 entry is “Not Active” in data set [2] (mdck) and 1 µM in data set [11]. In addition, the “inhibition (INH)” value in data set [3] is given as “Not Active”. In addition, in data set [6], the IC50 came out at 0.4 µM. The Alpha max in data set [7] is on record as 0.99. Also, the half-life at 1 µM in [8] was 0.483 h; in [13] it was not below 4 h. Further, the inhibition at 0.5 h in [15] was found to be 0%.
In the case of `COc1cc(/C=C/C(=O)OCCCN(C)C[C@H](C)COC(=O)c2cc(OC)c(OC)c(OC)c2)cc(OC)c1OC`, the EC50 is 40 µM in data set [16], 6.4 µM in [2] (read-out: EC50), 0.55 µM in data set [11] and 100 µM in data set [12]. The “inhibition (INH)” value in [3] is “Not Active”. The outcome in data set [17], in data set [18] and in data set [19] was Active. For the same compound, in data set [6], the IC50 was determined as 0.54 µM. In addition, the Alpha max in [7] is 0.89. Further, the half-life at 1 µM in data set [8] and in data set [13] was not below 4 h throughout.
Take `COc1cc(/C=C/C(=O)OC[C@@H](C)CN(C)CCCCCCCOC(=O)c2c3ccccc3cc3ccccc23)cc(OC)c1OC`: the EC50 in data set [2] (read-out: EC50) is 5.6 µM; in data set [11], 0.93 µM. Also, the “inhibition (INH)” value in [3] is listed as “Not Active”. In addition, the IC50 in data set [6] came to 0.89 µM. Moreover, in data set [7], the Alpha max is recorded as 0.8. The half-life at 1 µM in data set [8] and in data set [13] was not below 4 h in each case.
Turning to `COc1cc(/C=C/C(=O)OCCCN(C)C[C@@H](C)COC(=O)c2cc(OC)c(OC)c(OC)c2)cc(OC)c1OC`, the concentration giving a half-maximal response (EC50) is 9.5 µM in data set [2] (read-out: EC50) and 0.073 µM in data set [11]. Moreover, the “inhibition (INH)” value in data set [3] is recorded as “Not Active”. For the same compound, the IC50 in data set [6] was determined as 0.11 µM. The Alpha max in [7] stood at 0.99. The half-life at 1 µM in data set [8] is 0.9 h; in data set [13], not below 4 h.

(Values after ChEMBL document CHEMBL4359914, “Design, synthesis and biological evaluation of stereo- and regioisomers of amino aryl esters as multidrug resistance (MDR) reversers” (Eur J Med Chem, 2019).)
